Active and inactive are the calls of the source.
Legend:
[1] = test system: HUVEC; assay: Effect on ITGA2 gene expression in serum-starved HUVEC after 24 hrs by microarray analysis relative to control; format: functional, Homo sapiens
Method in brief: (§1)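 Confluent, serum-starved HUVEC (pooled from 3–5 donors, passage ≤4) treated with 2 μM compound or vehicle with 2.5% FBS for 6 h or 24 h. Total RNA hybridized to Illumina Human-HT12 arrays. Data were background-corrected, vst-transformed and rsn-normalized. Hits called by moderated paired t-test versus DMSO-treated cells, p < 0.05 and log2 fold change >|0.5|.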

[2] = test system: HUVEC; assay: Effect on PNISR gene expression in serum-starved HUVEC after 6 hrs by microarray analysis relative to control; format: functional, Homo sapiens
Method in brief: (§2)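 Serum-starved confluent HUVEC (pooled from 3–5 donors, passage ≤4) were treated with 2 μM compound or vehicle in 2.5% FBS for 6 h or 24 h, and total RNA was isolated. Hybridization was on Illumina Human-HT12. Data were processed with bgAdjust, vst and rsn normalization. Changes versus DMSO were called by moderated paired t-test at p < 0.05 and |log2 fold change| > 0.5.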

[3] = test system: HUVEC; assay: Effect on SLC30A7 gene expression in serum-starved HUVEC after 6 hrs by microarray analysis relative to control; format: functional, Homo sapiens
[4] = test system: HUVEC; assay: Effect on FILIP1L gene expression in serum-starved HUVEC after 24 hrs by microarray analysis relative to control; format: functional, Homo sapiens; method in brief: as §1
[5] = test system: HUVEC; assay: Effect on MAP1B gene expression in serum-starved HUVEC after 24 hrs by microarray analysis relative to control; format: functional, Homo sapiens; method in brief: as §2
[6] = test system: HUVEC; assay: Effect on MIR181A2HG gene expression in serum-starved HUVEC after 6 hrs by microarray analysis relative to control; format: functional, Homo sapiens; method in brief: as §2
[7] = test system: HUVEC; assay: Effect on IL10 gene expression in serum-starved HUVEC after 24 hrs by microarray analysis relative to control; format: functional, Homo sapiens; method in brief: as §1
[8] = test system: HUVEC; assay: Effect on TAOK1 gene expression in serum-starved HUVEC after 6 hrs by microarray analysis relative to control; format: functional, Homo sapiens
[9] = test system: HUVEC; assay: Effect on SND1-IT1 gene expression in serum-starved HUVEC after 6 hrs by microarray analysis relative to control; format: functional, Homo sapiens
[10] = test system: HUVEC; assay: Effect on CYP4X1 gene expression in serum-starved HUVEC after 6 hrs by microarray analysis relative to control; format: functional, Homo sapiens; method in brief: as §1
[11] = test system: HUVEC; assay: Effect on FAM212A gene expression in serum-starved HUVEC after 24 hrs by microarray analysis relative to control; format: functional, Homo sapiens
Method in brief: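 Serum-starved confluent HUVEC (primary, pooled from 3–5 donors, passage ≤4) treated with 2 μM test compound or DMSO vehicle (working dilutions ≤0.1% v/v) in presence of 2.5% FBS for 6 h or 24 h; total RNA hybridized to Illumina Human-HT12 arrays; background correction, vst, rsn normalization; moderated paired t-test versus DMSO, thresholds p < 0.05 and log2 fold change >|0.5|.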

[12] = Upregulation of INSIG1 gene expression in serum-starved HUVEC at 2 uM after 24 hrs by qRT-PCR analysis; format: functional, cell-based; conditions: Homo sapiens
[13] = test system: HUVEC; assay: Effect on SCD gene expression in serum-starved HUVEC after 6 hrs by microarray analysis relative to control; format: functional, Homo sapiens
[14] = test system: HUVEC; assay: Effect on ESM1 gene expression in serum-starved HUVEC after 24 hrs by microarray analysis relative to control; format: functional, Homo sapiens
Method in brief: (§3)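 Confluent serum-starved HUVEC (primary, pooled from 3–5 donors, passage ≤4) treated with 2 μM compound or DMSO vehicle in 2.5% FBS for 6 h or 24 h. Total RNA hybridized to Illumina Human-HT12 arrays, background-corrected, vst-transformed and rsn-normalized. Differential expression versus DMSO by moderated paired t-test (p < 0.05, |log2 fold change| > 0.5).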

[15] = test system: HUVEC; assay: Effect on HLA-DPA1 gene expression in serum-starved HUVEC after 6 hrs by microarray analysis relative to control; format: functional, Homo sapiens; method in brief: as §1
[16] = test system: HUVEC; assay: Effect on KITLG gene expression in serum-starved HUVEC after 24 hrs by microarray analysis relative to control; format: functional, Homo sapiens; method in brief: as §2
[17] = test system: HUVEC; assay: Effect on FTH1P8 gene expression in serum-starved HUVEC after 6 hrs by microarray analysis relative to control; format: functional, Homo sapiens; method in brief: as §1
[18] = test system: HUVEC; assay: Effect on ALDOC gene expression in serum-starved HUVEC after 6 hrs by microarray analysis relative to control; format: functional, Homo sapiens
Method in brief: (§4)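 Serum-starved confluent HUVEC treated with 2 μM compound or DMSO in 2.5% FBS for 6 h or 24 h; RNA hybridized to Illumina Human-HT12 arrays. Data background-corrected, vst-transformed and rsn-normalized. Differential probes called by moderated paired t-test (limma) at p < 0.05 and log2 fold change >|0.5| vs DMSO.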

[19] = test system: HUVEC; assay: Effect on VCAM1 gene expression in serum-starved HUVEC after 24 hrs by microarray analysis relative to control; format: functional, Homo sapiens
[20] = test system: HUVEC; assay: Effect on FDPS gene expression in serum-starved HUVEC after 24 hrs by microarray analysis relative to control; format: functional, Homo sapiens; method in brief: as §1
[21] = test system: HUVEC; assay: Effect on MGARP gene expression in serum-starved HUVEC after 6 hrs by microarray analysis relative to control; format: functional, Homo sapiens; method in brief: as §2
[22] = test system: HUVEC; assay: Effect on CXCR4 gene expression in serum-starved HUVEC after 24 hrs by microarray analysis relative to control; format: functional, Homo sapiens; method in brief: as §3
[23] = test system: HUVEC; assay: Effect on FAM198B gene expression in serum-starved HUVEC after 6 hrs by microarray analysis relative to control; format: functional, Homo sapiens; method in brief: as §3
[24] = test system: HUVEC; assay: Effect on BHLHE40 gene expression in serum-starved HUVEC after 24 hrs by microarray analysis relative to control; format: functional, Homo sapiens; method in brief: as §4
[25] = test system: HUVEC; assay: Effect on HLA-DMA gene expression in serum-starved HUVEC after 24 hrs by microarray analysis relative to control; format: functional, Homo sapiens
[26] = test system: HUVEC; assay: Effect on HJURP gene expression in serum-starved HUVEC after 6 hrs by microarray analysis relative to control; format: functional, Homo sapiens
[27] = test system: HUVEC; assay: Effect on TYMS gene expression in serum-starved HUVEC after 6 hrs by microarray analysis relative to control; format: functional, Homo sapiens
[28] = Downregulation of CDC20 gene expression in serum-starved HUVEC at 2 uM after 24 hrs by qRT-PCR analysis; format: functional, cell-based; conditions: Homo sapiens
Method in brief: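 Serum-starved confluent HUVEC treated with 2 μM compound or vehicle in 2.5% FBS for 24 h. Total RNA isolated and qRT-PCR run in triplicate (95 °C 5 min; 40 cycles of 95 °C 5 s, 58 °C 20 s, 72 °C 5 s), normalized to RPS18S. Fold change vs control, n = 3.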

[29] = test system: HUVEC; assay: Effect on TYMP gene expression in serum-starved HUVEC after 6 hrs by microarray analysis relative to control; format: functional, Homo sapiens
[30] = test system: HUVEC; assay: Effect on SULF1 gene expression in serum-starved HUVEC after 6 hrs by microarray analysis relative to control; format: functional, Homo sapiens
[31] = test system: HUVEC; assay: Effect on CTSH gene expression in serum-starved HUVEC after 6 hrs by microarray analysis relative to control; format: functional, Homo sapiens; method in brief: as §1
[32] = test system: HUVEC; assay: Effect on NR2F1 gene expression in serum-starved HUVEC after 6 hrs by microarray analysis relative to control; format: functional, Homo sapiens; method in brief: as §2
[33] = test system: HUVEC; assay: Effect on INSIG1 gene expression in serum-starved HUVEC after 6 hrs by microarray analysis relative to control; format: functional, Homo sapiens; method in brief: as §1
[34] = test system: HUVEC; assay: Effect on ITGB2 gene expression in serum-starved HUVEC after 6 hrs by microarray analysis relative to control; format: functional, Homo sapiens
[35] = test system: HUVEC; assay: Effect on RN7SK gene expression in serum-starved HUVEC after 6 hrs by microarray analysis relative to control; format: functional, Homo sapiens

COc1ccc(Cn2nc(-c3ccccc3)c3cc(Cl)nc(N4CCNCC4)c32)cc1
log2FC [1]: -0.0226
log2FC [2]: 0.5127
log2FC [3]: 0.512
log2FC [4]: 0.0497
log2FC [5]: -0.053

COc1ccc(Cn2nc(-c3ccccc3)c3cc(Nc4ccc(N5CCN(C)CC5)cc4)nc(N4CCNCC4)c32)cc1
log2FC [6]: -0.0835
log2FC [7]: 0.5464
log2FC [8]: -0.1058
log2FC [9]: -0.0103

COc1ccc(Cn2nc(-c3ccccc3)c3cc(Nc4ccc(N5CCN(C)CC5)cc4)nc(N4CCN(C)CC4)c32)cc1
fold change (FC) [10]: 0.4504
fold change (FC) [11]: 0.5468
Activity [12]: Active
log2FC [13]: 0.7444
fold change (FC) [14]: 0.8252
fold change (FC) [15]: 0.6583
log2FC [16]: 0.5605
fold change (FC) [17]: 0.2063
fold change (FC) [18]: 0.067
log2FC [19]: -0.7052
log2FC [20]: 0.8398
log2FC [21]: -0.2938
fold change (FC) [22]: 0.6553
fold change (FC) [23]: 0.7445
log2FC [24]: 0.6018
fold change (FC) [25]: -0.8514
fold change (FC) [26]: -0.1528
log2FC [27]: -0.1879
Activity [28]: Active
log2FC [29]: 0.5089
log2FC [30]: 0.5151
fold change (FC) [31]: 0.4595
log2FC [32]: -0.2125
fold change (FC) [33]: 1.0454
fold change (FC) [34]: 1.3289
log2FC [35]: -0.8368
